Source: ChEMBL document CHEMBL3779767, “Identification of potent and selective MTH1 inhibitors” (Bioorg Med Chem Lett, 2016)
Calls of active or inactive are those of the source. The calls are words filed in the database; no cut-off is given here.

Legend:
[1] = test system: Tyrosine-protein kinase ABL1 (Homo sapiens), P00519 [T315I]; assay: Inhibition of partial length human ABL1 T315I mutant phosphorylation expressed in mammalian system at 1 uM
Summary of the method: (§1)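 Single-point screen within a 97-kinase profiling panel, with the test compound at 1 µM.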

[2] = target: NUAK family SNF1-like kinase 2 (Homo sapiens) (UniProt Q9H093); assay: Inhibition of partial length human SNARK expressed in mammalian system at 1 uM
Summary of the method: (§2)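 Single-concentration screen across a panel of 97 kinases, with the test compound at 1 uM.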

[3] = test system: Tyrosine-protein kinase ABL1 (Homo sapiens), P00519 [E255K]; assay: Inhibition of partial length human ABL1 E255K mutant phosphorylation expressed in mammalian system at 1 uM; summary of the method: as §1
[4] = target: Ephrin type-A receptor 2 (Homo sapiens) (UniProt P29317); assay: Inhibition of partial length human EPHA2 expressed in bacterial system at 1 uM; summary of the method: as §1
BJ = assay: Cytotoxicity against human BJ cells assessed as change in phenotypic response measured after prolonged treatment; format: cell-based
[5] = Efflux ratio of permeability in MDCK cells; format: ADME, cell-based, Canis lupus familiaris; settings: dog
Summary of the method: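 Permeability measured across a confluent MDCK cell monolayer, with the efflux ratio reported alongside the permeability value.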

HCT-116 = assay: Antiproliferative activity against human HCT116 cells assessed as change in phenotypic response up to 50 uM; format: functional, cell-based
A549 = assay: Antiproliferative activity against human A549 cells assessed as change in phenotypic response measured after prolonged treatment; format: functional, cell-based
SW480 = assay: Antiproliferative activity against human SW480 cells assessed as change in phenotypic response measured after prolonged treatment; format: functional, cell-based
[6] = Cytotoxicity against human 293T cells assessed as change in phenotypic response up to 50 uM; format: cell-based; settings: hek-293t
[7] = target: Serine/threonine-protein kinase PLK3 (Homo sapiens) (UniProt Q9H4B4); assay: Inhibition of partial length human PLK3 expressed in mammalian system at 1 uM; summary of the method: as §2
NCI-H358 = assay: Antiproliferative activity against human NCI-H358 cells assessed as change in phenotypic response up to 50 uM; format: functional, cell-based
[8] = target: MAP kinase-interacting serine/threonine-protein kinase 2 (Homo sapiens) (UniProt Q9HBH9); assay: Inhibition of partial length human MKNK2 expressed in mammalian system at 1 uM; summary of the method: as §2
U2OS = assay: Antiproliferative activity against human U2OS cells assessed as change in phenotypic response up to 50 uM; format: functional, cell-based
[9] = target: Tyrosine-protein kinase receptor UFO (Homo sapiens) (UniProt P30530); assay: Inhibition of partial length human AXL expressed in bacterial system at 1 uM; summary of the method: as §1
Chain of Tyrosine-protein kinase receptor UFO (Homo sapiens) (P30530 whole entry): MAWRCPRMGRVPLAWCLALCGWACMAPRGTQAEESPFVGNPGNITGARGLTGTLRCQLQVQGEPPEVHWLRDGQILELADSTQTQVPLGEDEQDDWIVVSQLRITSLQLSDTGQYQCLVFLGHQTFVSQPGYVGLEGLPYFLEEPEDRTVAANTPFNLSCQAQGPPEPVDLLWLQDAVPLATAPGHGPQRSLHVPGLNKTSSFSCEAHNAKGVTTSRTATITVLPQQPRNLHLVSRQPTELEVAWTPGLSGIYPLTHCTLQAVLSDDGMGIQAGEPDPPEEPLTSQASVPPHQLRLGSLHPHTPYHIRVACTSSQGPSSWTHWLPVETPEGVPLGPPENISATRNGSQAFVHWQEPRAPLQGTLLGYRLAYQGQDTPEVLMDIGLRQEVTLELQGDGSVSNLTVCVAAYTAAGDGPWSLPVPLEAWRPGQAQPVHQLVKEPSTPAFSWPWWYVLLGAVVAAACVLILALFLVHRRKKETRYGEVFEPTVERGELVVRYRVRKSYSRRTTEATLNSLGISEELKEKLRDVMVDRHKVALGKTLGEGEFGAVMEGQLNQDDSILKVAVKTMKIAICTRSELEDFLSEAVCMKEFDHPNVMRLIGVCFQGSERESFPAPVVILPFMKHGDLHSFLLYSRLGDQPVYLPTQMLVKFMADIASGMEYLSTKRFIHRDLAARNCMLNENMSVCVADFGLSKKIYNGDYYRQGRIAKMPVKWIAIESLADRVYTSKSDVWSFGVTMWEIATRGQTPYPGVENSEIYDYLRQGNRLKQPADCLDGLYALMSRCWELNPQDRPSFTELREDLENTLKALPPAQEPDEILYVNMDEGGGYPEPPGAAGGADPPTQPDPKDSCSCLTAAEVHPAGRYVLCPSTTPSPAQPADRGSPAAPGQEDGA

Chain of Ephrin type-A receptor 2 (Homo sapiens) (P29317 whole entry): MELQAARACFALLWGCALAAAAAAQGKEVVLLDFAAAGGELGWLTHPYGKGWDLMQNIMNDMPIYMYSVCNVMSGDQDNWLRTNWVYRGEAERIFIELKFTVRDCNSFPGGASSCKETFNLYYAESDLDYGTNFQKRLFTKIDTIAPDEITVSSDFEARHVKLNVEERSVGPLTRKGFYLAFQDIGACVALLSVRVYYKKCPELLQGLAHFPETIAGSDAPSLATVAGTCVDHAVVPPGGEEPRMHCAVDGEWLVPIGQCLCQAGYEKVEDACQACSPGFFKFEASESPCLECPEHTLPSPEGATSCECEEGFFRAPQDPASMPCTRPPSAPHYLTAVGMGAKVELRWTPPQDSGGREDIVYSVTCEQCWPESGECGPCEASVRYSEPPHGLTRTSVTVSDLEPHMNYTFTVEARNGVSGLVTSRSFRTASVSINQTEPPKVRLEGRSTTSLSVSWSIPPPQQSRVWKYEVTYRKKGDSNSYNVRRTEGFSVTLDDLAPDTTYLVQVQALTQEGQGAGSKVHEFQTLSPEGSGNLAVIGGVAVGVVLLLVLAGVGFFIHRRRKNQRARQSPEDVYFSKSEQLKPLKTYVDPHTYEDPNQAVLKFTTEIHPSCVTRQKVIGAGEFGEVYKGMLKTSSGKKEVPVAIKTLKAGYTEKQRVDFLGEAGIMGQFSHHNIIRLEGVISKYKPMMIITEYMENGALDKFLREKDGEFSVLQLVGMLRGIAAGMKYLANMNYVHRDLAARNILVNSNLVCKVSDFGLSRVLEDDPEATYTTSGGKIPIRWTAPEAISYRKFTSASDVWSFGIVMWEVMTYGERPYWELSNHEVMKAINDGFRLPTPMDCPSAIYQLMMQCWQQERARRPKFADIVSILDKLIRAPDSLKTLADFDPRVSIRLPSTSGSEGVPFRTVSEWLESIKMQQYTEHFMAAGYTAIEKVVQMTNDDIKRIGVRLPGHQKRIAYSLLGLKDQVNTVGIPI
Chain of Serine/threonine-protein kinase PLK3 (Homo sapiens) (Q9H4B4 whole entry, looked up): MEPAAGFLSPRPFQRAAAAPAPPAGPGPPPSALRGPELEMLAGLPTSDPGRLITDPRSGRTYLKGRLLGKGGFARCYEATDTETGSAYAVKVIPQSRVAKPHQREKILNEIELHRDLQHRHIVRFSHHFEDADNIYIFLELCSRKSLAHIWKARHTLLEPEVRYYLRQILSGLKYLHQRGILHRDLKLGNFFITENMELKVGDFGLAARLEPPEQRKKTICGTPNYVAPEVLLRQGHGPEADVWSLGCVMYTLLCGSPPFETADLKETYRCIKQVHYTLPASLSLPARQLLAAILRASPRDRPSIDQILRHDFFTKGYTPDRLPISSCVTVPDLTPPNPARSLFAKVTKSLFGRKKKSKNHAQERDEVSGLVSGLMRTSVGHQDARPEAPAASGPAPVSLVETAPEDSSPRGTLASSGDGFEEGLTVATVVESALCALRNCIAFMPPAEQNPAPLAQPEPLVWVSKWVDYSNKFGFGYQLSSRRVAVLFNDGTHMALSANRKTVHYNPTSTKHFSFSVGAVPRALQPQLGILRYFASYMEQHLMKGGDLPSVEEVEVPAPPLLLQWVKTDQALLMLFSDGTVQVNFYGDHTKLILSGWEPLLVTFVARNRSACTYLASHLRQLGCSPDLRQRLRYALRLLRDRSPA
Chain of MAP kinase-interacting serine/threonine-protein kinase 2 (Homo sapiens) (Q9HBH9 whole entry, looked up): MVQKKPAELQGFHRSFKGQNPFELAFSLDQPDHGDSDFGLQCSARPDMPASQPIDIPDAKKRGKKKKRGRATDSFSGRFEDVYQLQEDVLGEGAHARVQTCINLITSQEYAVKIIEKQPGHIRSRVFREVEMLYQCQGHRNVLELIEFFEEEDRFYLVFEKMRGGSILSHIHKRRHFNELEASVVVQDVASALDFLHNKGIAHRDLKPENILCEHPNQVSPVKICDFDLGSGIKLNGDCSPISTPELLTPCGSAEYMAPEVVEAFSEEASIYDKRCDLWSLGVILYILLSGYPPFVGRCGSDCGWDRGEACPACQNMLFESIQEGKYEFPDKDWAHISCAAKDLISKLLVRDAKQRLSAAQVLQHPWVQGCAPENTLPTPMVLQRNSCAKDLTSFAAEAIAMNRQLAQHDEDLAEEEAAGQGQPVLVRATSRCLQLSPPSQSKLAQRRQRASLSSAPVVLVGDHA
Chain of NUAK family SNF1-like kinase 2 (Homo sapiens) (Q9H093 whole entry): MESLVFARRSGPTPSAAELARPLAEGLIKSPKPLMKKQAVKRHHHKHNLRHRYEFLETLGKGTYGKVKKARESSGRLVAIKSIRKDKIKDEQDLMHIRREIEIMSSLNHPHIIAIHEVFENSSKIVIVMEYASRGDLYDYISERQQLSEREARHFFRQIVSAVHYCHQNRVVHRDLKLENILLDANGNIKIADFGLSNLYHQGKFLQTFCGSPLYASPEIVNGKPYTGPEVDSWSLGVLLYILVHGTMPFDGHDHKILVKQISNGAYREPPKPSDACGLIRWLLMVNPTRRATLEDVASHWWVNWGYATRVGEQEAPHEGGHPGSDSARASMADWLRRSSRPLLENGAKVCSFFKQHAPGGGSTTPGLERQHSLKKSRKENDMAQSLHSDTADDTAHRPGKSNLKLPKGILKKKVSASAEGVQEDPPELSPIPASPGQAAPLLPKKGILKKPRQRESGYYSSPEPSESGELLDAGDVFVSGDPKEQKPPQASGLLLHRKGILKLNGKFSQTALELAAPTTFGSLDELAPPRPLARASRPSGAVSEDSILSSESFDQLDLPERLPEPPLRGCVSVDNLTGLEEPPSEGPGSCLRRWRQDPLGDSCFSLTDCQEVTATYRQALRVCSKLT

Cc1cnc(N)nc1OCC(C)(C)CO
inhibition [1]: inactive | inhibition [2]: inactive | inhibition [3]: inactive | inhibition [4]: inactive | Activity (BJ): Non-toxic | efflux ratio [5]: 0.8 | Activity (HCT-116): inactive | Activity (A549): inactive | Activity (SW480): inactive | Activity [6]: Non-toxic | inhibition [7]: inactive | Activity (NCI-H358): inactive | inhibition [8]: inactive | Activity (U2OS): inactive | inhibition [9]: inactive
